Data from ChEMBL document CHEMBL1152714, “Design, synthesis and biological evaluation of a novel class of anticancer agents: anthracenylisoxazole lexitropsin conjugates” (Bioorg Med Chem, 2009).
Calls of active or inactive are those of the source. No cut-off for these calls is given here.

Columns and labels:
[1] = organism: Homo sapiens; assay: Stabilization of human telomeric G-quadruplex DNA assessed as inhibition of duplex formation at 5 uM by ESI-MS study
Summary of the method: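 Time-course ESI-MS was run on a mixture of 5 μM G-quadruplex DNA, 5 μM complementary C-DNA and 5 μM ligand. Ion intensities of single-stranded and duplex DNA were followed as the strands re-hybridized. TMPyP4 was the positive control and no ligand the negative control.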

[2] = Antitumor activity against human NCI60 cells after 48 hrs by SRB assay; type: functional; conditions: NCI60, 48 h
Summary of the method: (§1)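 Cells were exposed to the drug continuously for 48 h. Cell viability or growth was estimated with the sulforhodamine B protein assay.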

[3] = tested on: Mus musculus; assay: Acute toxicity in ip dosed mouse; type: organism-based; conditions: in vivo
Summary of the method: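 Mice given three dose regimens (100, 200 and 400 mg/kg), with animals followed to day 14 and body weight recorded at day 14 for signs of acute toxicity.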

[4] = tested on: DNA; assay: Binding affinity to calf thymus DNA at 10 uM by microarray fluorescence experiment; type: nucleic-acid assay; conditions: Bos taurus
Summary of the method: (§2)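 DNA was prepared in TE buffer with 10 mM KCl at pH 7.0, to a final concentration of 400 […]. The oligonucleotide was hybridized with Cy3-AP3-dCTP. The ligand was 10 μM in aqueous 25% DMSO. Mixtures were incubated at 37°C for 5 min, then printed on slides. Excitation was at 310, 380, 410 and 485 nm, emission at 530 nm. Slides were read on a microarray scanner at 10 μm resolution.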

[5] = Binding affinity to Hurley-oligonucleotide at 10 uM by microarray fluorescence experiment; summary of the method: as §2
[6] = tested on: Mus musculus; assay: Toxicity in mouse assessed as weight gain at 200 mg/kg, ip after 14 days; type: organism-based; parameters: dose 200 mg/kg, route intraperitoneal; conditions: in vivo, 336 h
Summary of the method: (§3)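 Acute toxicity was tested in mice at three dose regimens (100, 200 and 400 mg/kg). Body weight was assessed at day 14.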

[7] = tested on: Mus musculus; assay: Toxicity in mouse assessed as weight gain at 400 mg/kg, ip after 14 days; type: organism-based; parameters: dose 400 mg/kg, route intraperitoneal; conditions: in vivo, 336 h; summary of the method: as §3
[8] = organism: Homo sapiens; assay: Binding affinity to human DNA at a drug-DNA ratio of 1:1 by fluorescence experiment
Summary of the method: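 Solution fluorescence was measured on histone-free human DNA mixed with the ligand at a 1:1 molar ratio. The shift in λmax was monitored.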

[9] = tested on: Mus musculus; assay: Toxicity in mouse assessed as weight gain at 100 mg/kg, ip after 14 days; type: organism-based; parameters: dose 100 mg/kg, route intraperitoneal; conditions: in vivo, 336 h; summary of the method: as §3
[10] = tested on: EKVX; assay: Antitumor activity against human EKVX cells overexpressing c-myc after 48 hrs by SRB assay; type: functional; summary of the method: as §1
[11] = tested on: HCC 2998; assay: Antitumor activity against human HCC2998 cells overexpressing c-myc after 48 hrs by SRB assay; type: functional; conditions: HCC 2998, 48 h; summary of the method: as §1
[12] = tested on: SF-295; assay: Antitumor activity against human SF295 cells overexpressing c-myc after 48 hrs by SRB assay; type: functional; conditions: SF-295, 48 h; summary of the method: as §1
[13] = tested on: SNB-75; assay: Antitumor activity against human SNB75 cells overexpressing c-myc after 48 hrs by SRB assay; type: functional; conditions: SNB-75, 48 h; summary of the method: as §1
[14] = tested on: HOP-62; assay: Antitumor activity against human HOP62 cells overexpressing c-myc after 48 hrs by SRB assay; type: functional; conditions: HOP-62, 48 h; summary of the method: as §1
[15] = tested on: HOP-92; assay: Antitumor activity against human HOP92 cells overexpressing c-myc after 48 hrs by SRB assay; type: functional; conditions: HOP-92, 48 h; summary of the method: as §1
[16] = tested on: SF-539; assay: Antitumor activity against human SF539 cells overexpressing c-myc after 48 hrs by SRB assay; type: functional; conditions: SF-539, 48 h; summary of the method: as §1
[17] = tested on: NCI-H226; assay: Antitumor activity against human NCI-H226 cells overexpressing c-myc after 48 hrs by SRB assay; type: functional; conditions: NCI-H226, 48 h; summary of the method: as §1
[18] = target: Telomerase reverse transcriptase (Homo sapiens) (UniProt O14746); assay: Inhibition of telomerase assessed as telomere elongation by TRAP assay
Chain of Telomerase reverse transcriptase (Homo sapiens) (O14746 whole entry): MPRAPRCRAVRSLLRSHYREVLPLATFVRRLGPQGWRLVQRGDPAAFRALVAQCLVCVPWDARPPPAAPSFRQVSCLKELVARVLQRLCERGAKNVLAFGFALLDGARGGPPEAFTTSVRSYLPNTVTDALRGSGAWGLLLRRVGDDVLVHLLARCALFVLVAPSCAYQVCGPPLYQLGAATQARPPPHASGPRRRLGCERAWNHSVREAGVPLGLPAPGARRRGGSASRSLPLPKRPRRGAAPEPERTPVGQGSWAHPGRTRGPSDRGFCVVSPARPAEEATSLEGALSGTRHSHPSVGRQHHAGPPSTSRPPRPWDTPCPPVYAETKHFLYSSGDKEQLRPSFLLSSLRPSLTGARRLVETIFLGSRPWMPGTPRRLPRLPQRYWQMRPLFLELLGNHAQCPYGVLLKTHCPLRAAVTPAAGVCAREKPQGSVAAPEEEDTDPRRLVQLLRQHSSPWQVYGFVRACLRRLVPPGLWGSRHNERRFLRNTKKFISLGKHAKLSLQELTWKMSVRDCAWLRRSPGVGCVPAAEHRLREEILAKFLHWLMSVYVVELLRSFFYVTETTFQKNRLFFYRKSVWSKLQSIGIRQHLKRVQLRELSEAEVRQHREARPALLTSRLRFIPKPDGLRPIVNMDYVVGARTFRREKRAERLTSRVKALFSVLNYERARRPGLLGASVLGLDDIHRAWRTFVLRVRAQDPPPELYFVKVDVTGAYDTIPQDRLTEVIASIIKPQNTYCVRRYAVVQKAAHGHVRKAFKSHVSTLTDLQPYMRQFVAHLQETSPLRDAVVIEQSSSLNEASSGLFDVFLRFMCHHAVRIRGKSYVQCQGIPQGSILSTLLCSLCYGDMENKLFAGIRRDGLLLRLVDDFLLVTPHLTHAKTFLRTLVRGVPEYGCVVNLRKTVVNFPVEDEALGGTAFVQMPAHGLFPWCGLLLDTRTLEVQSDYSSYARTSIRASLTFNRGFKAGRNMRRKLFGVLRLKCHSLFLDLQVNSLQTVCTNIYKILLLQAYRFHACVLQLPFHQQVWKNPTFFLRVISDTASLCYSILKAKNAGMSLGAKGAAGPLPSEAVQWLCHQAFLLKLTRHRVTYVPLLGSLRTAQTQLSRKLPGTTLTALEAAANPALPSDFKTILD
Summary of the method: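 Telomere elongation was assessed by a TRAP assay with gel electrophoresis read-out.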

[19] = target: DNA polymerase I, thermostable (Thermus aquaticus) (UniProt P19821); assay: Inhibition of Taq polymerase
Chain of DNA polymerase I, thermostable (Thermus aquaticus) (P19821 whole entry): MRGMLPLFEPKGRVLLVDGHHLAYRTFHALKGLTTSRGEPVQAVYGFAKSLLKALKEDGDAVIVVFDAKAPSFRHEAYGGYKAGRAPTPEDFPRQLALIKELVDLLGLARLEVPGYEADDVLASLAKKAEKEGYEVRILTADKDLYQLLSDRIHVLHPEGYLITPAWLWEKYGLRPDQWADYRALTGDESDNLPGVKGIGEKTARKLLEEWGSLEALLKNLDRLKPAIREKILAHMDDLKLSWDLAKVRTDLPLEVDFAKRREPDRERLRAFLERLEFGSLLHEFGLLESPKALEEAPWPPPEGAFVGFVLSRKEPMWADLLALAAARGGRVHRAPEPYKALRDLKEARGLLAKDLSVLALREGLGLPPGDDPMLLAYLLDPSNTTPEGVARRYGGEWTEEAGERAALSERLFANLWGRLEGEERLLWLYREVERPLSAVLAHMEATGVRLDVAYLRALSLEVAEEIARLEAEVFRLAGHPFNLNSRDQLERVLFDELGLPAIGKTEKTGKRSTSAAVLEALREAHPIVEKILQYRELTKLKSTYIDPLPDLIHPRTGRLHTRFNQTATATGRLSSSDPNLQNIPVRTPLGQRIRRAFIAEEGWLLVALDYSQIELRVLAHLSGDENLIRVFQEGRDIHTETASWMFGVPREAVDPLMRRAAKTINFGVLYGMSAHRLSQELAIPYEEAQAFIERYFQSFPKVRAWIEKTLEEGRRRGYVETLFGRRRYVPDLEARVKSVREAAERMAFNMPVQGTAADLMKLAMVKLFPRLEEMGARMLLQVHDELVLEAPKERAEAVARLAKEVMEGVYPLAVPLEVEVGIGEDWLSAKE

Structure (SMILES) | GI50 ([2]; read-out: GI50) | GI50 ([2]; read-out: pGI50 (converted)) | other results
C[n+]1ccc(-c2c3nc(c(-c4cc[n+](C)cc4)c4ccc([nH]4)c(-c4cc[n+](C)cc4)c4ccc([nH]4)c(-c4cc[n+](C)cc4)c4nc2C=C4)C=C3)cc1 | – | – | Activity [1]: Active
Cc1onc(-c2c3ccccc3cc3ccccc23)c1C(=O)Nc1cc(C(=O)Nc2cc(C(=O)N(CCCN(C)C)CCCN(C)C)n(C)c2)n(C)c1 | 15.5 µM | 15.5 µM | –
Cc1onc(-c2c3ccccc3cc3ccccc23)c1C(=O)Nc1cc(C(=O)Nc2cc(C(=O)NCCCN(C)C)n(C)c2)n(C)c1 | 10.5 µM | 12.3 µM | Activity [3]: Non-toxic; Activity [4]: Active; Activity [5]: Active; Activity [6]: Toxic; Activity [7]: Toxic; Activity [8]: Active; Activity [9]: Toxic
Cc1onc(-c2c3ccccc3cc3ccccc23)c1C(=O)Nc1cc(C(=O)N(CCCN(C)C)CCCN(C)C)n(C)c1 | 3.89 µM | 3.89 µM | –
Cc1onc(-c2c3ccccc3nc3ccccc23)c1C(=O)Nc1cc(C(=O)Nc2cc(C(=O)NCCCN(C)C)n(C)c2)n(C)c1 | 20.9 µM | 20.9 µM | GI50 [10]: 0.661 µM; GI50 [11]: 0.776 µM; GI50 [12]: 0.0302 µM
Cc1onc(-c2c3ccccc3c(Br)c3ccccc23)c1C(=O)Nc1cc(C(=O)NCCCN(C)C)n(C)c1 | 8.71 µM | 8.71 µM | GI50 [13]: 0.158 µM
Cc1onc(-c2c3ccccc3cc3ccccc23)c1C(=O)N(CCCN(C)C)CCCN(C)C | 4.57 µM | 4.9 µM | –
Cc1onc(-c2c3ccccc3c(-c3ccccc3)c3ccccc23)c1C(=O)Nc1cc(C(=O)NCCCN(C)C)n(C)c1 | 0.95 µM | 1.95 µM | Activity [1]: Active; GI50 [14]: 0.0105 µM; GI50 [15]: 0.0631 µM; GI50 [16]: < 0.01 µM
CCOC(=O)c1c(-c2c3ccccc3nc3ccccc23)noc1C | 20.4 µM | 20.4 µM | –
CN(C)CCCNC(=O)c1cc(NC(=O)c2cc(NC(=O)c3onc(-c4c5ccccc5cc5ccccc45)c3C(=O)Nc3cc(C(=O)Nc4cc(C(=O)NCCCN(C)C)n(C)c4)n(C)c3)cn2C)cn1C | 20.4 µM | 20.4 µM | –
Cc1onc(-c2c3ccccc3cc3ccccc23)c1C(=O)NCCCN(C)C | 32.4 µM | 32.4 µM | GI50 [17]: < 0.01 µM
Cc1onc(-c2c3ccccc3cc3ccccc23)c1C(=O)Nc1cc(C(=O)NCCCN(C)C)n(C)c1 | 7.94 µM | 7.94 µM | GI50 [14]: 0.407 µM
Cc1onc(-c2c3ccccc3c(Cl)c3ccccc23)c1C(=O)Nc1cc(C(=O)NCCCN(C)C)n(C)c1 | 1.78 µM | 1.91 µM | Activity [18]: Active; Activity [1]: Active; GI50 [15]: 0.0933 µM; Activity [19]: inactive
